Measurements taken from ChEMBL document CHEMBL1154154, “Synthesis and pharmacological evaluation of 1,3,4-oxadiazole bearing bis(heterocycle) derivatives as anti-inflammatory and analgesic agents” (Eur J Med Chem, 2009).

What was measured:
[1] = test system: Mus musculus; experiment: Analgesic activity in albino mouse assessed as reduction in acetic acid-induced writhing response at 100 mg/kg, po administered 1 hr prior to acetic acid challenge relative to control; assay type: functional; set-up: scale not given: the % may be the effect or the level left
Outline: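 Six mice per group got compound po at 100 mg/kg, 1 h before ip 0.6% acetic acid (10 mL/kg). Total writhes were counted over an observation window starting 5 min after the acetic acid injection. Aspirin at 100 mg/kg po was the positive control.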

[2] = test system: Rattus norvegicus; experiment: Antiinflammatory activity in albino rat assessed as inhibition of carrageenan-induced paw edema at 100 mg/kg, po administered 1 hr prior to carrageenen challenge measured after 3 hrs relative to control; assay type: functional
Outline: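 Four rats per group got 100 mg/kg po, 1 h before subplantar injection of 1% Type IV lambda carrageenan suspension into the right hind paw. Vehicle controls got 0.5% sodium carboxymethyl cellulose (10 mL/kg) and the positive control got ibuprofen 100 mg/kg. Paw volume was read by plethysmograph water displacement immediately and at 3 h. Edema was compared statistically with vehicle controls as percent inhibition.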

Compound | Activity [1] [%] | inhibition in vivo at 100 mg/kg [2] [%]
CC(=O)Oc1ccccc1C(=O)O [ASPIRIN] | 57.3 | 
CC(C)Cc1ccc(C(C)C(=O)O)cc1 (configuration not stated) [IBUPROFEN] |  | 70.7
